Screening data as filed in PubChem.
Tb MetRS inh – blocks T. brucei methionyl-tRNA synthetase activity; 360,000 compounds, 0.4% hits; purified T. brucei MetRS, ATP depletion, Kinase-Glo luminescence; inhibition, % at 11.9 µM;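 active = inhibition above a per-plate cutoff of the control wells' mean inhibition plus 3 SD, cut at about 5.5% in these data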
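technique = Kinase-Glo luminescence, ATP depletion format | system = purified MetRS (methionyl-tRNA synthetase) enzyme from Trypanosoma brucei | timing = 15 min preincubation, 2 h reaction, all 25 °C | evaluation = percent inhibition versus plate control medians | dosing = single dose, 11.9 µM final nominal, 0.9% final DMSO | also added = substrates ATP, L-methionine and bulk Escherichia coli tRNA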
PG9 Ab binder – PG9 antibody binding by small molecule. TR-FRET gp120-PG9 antibody binding. inhibition, % at 6.7 µM. 360,000 compounds, 0.43% hits. AID 624416; in the data active = inhibition above about 8.5%
Rin1-Abl PPI inh – blocks binding of human Rin1 to Abl; TR-FRET Rin1/Abl binding, biochemical; 360,000 compounds, 0.4% hits; inhibition, % at 7.35 µM; AID 588664; in the data active = inhibition above about 5%, passing the limit was not always enough
NR1D1 modulator – modulators of human Rev-erb alpha DNA binding | P20393 | Rev-erbα–FITC-DNA binding, fluorescence polarization, 90 min | activity, % at 10 µM | 370,000 compounds, 0.79% hits | AID 1259318;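 active = activity above about 14%, limit read from the data; passing the limit was not always enough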
PG9 binder conf – PG9 antibody binding, confirmed | shares compounds with PG9 Ab binder | TR-FRET PG9 antibody binding, biochemical | inhibition, % at 6.7 µM | 1,500 compounds, 90% hits; in the data active = inhibition above about 9%
PGV04 counter – counter-screen for PG9 binders: binding control antibody PGV04; TR-FRET PGV04 antibody-gp120 binding, biochemical; AID 651604; shares compounds with PG9 Ab binder; inhibition, % at 6.7 µM; 1,500 compounds, 95% hits; in the data active = inhibition above about 9.5%
PG9 binder DR – PG9 antibody binding, dose response; TR-FRET PG9 antibody-gp120 binding inhibition; IC50, µM; shares compounds with PG9 Ab binder; 95 tested, under 10 active; in the data active = IC50 below about 10 µM
PGV04 DR counter – PGV04 binding, dose response counter-screen; shares compounds with PG9 Ab binder; TR-FRET binding to control antibody PGV04; IC50, µM; 95 compounds, 20% hits
PG126 DR counter – binds control antibody PG126 in PG9 counter-screen. shares compounds with PG9 Ab binder. TR-FRET binding to antibody PG126, counterscreen. IC50, µM. 95 compounds, 20% hits
A number is an active result; 0 = inactive; - = no result shown. Most compounds without a hit are left out; they make up all but 1.8% or so of the library. Cut-off read from the data, not from the text of the source, unless noted: active = IC50 below about 9 µM; inactive = the rest.

SMILES | Tb MetRS inh | PG9 Ab binder | Rin1-Abl PPI inh | NR1D1 modulator | PG9 binder conf | PGV04 counter | others
CN(C)CCN1C(=O)C(O)=C(C(=O)c2cc3ccccc3o2)C1c1cccc(Br)c1 (configuration not stated) | 0 | 31 | 0 | 0 | 38 | 47
CC(=O)Nc1ccc(NC(=O)COC(=O)c2ccc(S(=O)(=O)N(C)c3ccccc3)cc2)cc1 | 0 | 0 | 0 | 0 | - | -
CCOc1ccc(NC(=O)CCC(=O)c2ccc(Br)cc2)cc1 | 0 | 15.9 | 0 | 0 | 18.1 | 22.3
Cc1ccc(CN2CCS(=O)(=O)CC2)cc1 | 0 | 10.7 | 0 | 0 | 0 | 12.6
COC(=O)C[C@@H]1CC[C@H]2[C@H](COc3ccc(NC(=O)Nc4ccc(C#N)cc4)cc3C(=O)N2C)O1 | - | - | - | 0 | - | -
O=C(NNc1ccc(Cl)cc1)c1cccs1 | 0 | 0 | 0 | 0 | - | -
CCCN(CCC)C(=O)c1ccc2c(c1)S(=O)(=O)c1ccccc1C2=O | 0 | 0 | 0 | 0 | - | -
CC(C)CNc1ncnc2c1sc1nc(N3CCOCC3)c3c(c12)CC(C)(C)OC3 | 0 | 0 | 0 | 0 | - | -
O=C(C1=C(O)C(=O)N(CCCN2CCOCC2)C1c1ccccn1)c1cc2ccccc2o1 (configuration not stated) | 0 | 15 | 0 | 0 | 19 | 25
O=C(CSc1nnc(CNC(=O)c2c(F)cccc2F)o1)NCc1ccc2c(c1)OCO2 | 0 | 0 | 0 | 0 | - | -
COc1ccc(NC(=O)CCn2c(=S)[nH]c3ccccc3c2=O)cc1 | 0 | 22.1 | 0 | 0 | 22.2 | 26.7
O=C(O)c1ccccc1C(=O)c1cccc2c(F)cccc12 | 0 | 0 | 0 | 0 | - | -
CCC(=O)c1ccc(OCC(=O)c2ccc3c(c2)NC(=O)CO3)cc1 | 0 | 15.7 | 0 | 0 | 37.8 | 37.7 | PG9 binder DR=0;PGV04 DR counter=0;PG126 DR counter=0
COc1cc(NC(=O)CCN2CCOCC2)cc(OC)c1 | 0 | 0 | 0 | 0 | - | -
O=C(CCCSc1nc2ccccc2[nH]1)Nc1ccccc1 | 0 | 0 | 0 | 0 | - | -
CCn1c(SCC(=O)Nc2nc3ccccc3s2)nnc1-c1ccc(Br)cc1 | 0 | 21.1 | 0 | 0 | 23.4 | 35.1
CCOC(=O)N(C)C[C@H]1OCc2cn(nn2)CCCC(=O)N([C@@H](C)CO)C[C@@H]1C | - | 0 | - | 0 | - | -
COc1ccccc1C1C(C(=O)c2cc3ccccc3o2)=C(O)C(=O)N1CCN(C)C (configuration not stated) | 0 | 13 | 0 | 0 | 24 | 34
Cc1ccc(-n2c(SCC(=O)Nc3ccc(OCc4ccccc4)cc3)nnc2-c2ccccc2)cc1 | - | - | - | 0 | - | -
COc1cc(OC)cc(C(=O)NCCNc2nc3cc(C)cc(C)c3cc2C#N)c1 | 0 | 20.3 | 0 | 0 | 9.0 | 23.2
CCC1(C)Cc2ccccc2-c2[nH]c(=S)[nH]c(=O)c21 (configuration not stated) | 0 | 32.4 | 0 | 0 | 0 | 0
CN[C@H]1C[C@@H](c2ccccc2Br)N(C(C)=O)C[C@H]1CO | - | 0 | - | 0 | - | -
CCCOc1ccc(C2C(C(=O)c3ccco3)=C(O)C(=O)N2CCCn2ccnc2)cc1 (configuration not stated) | 0 | 18.6 | 0 | 0 | 24.4 | 28.3
Cc1ccc(NC2CCCN(C(=O)C3CCCCC3)C2)cc1C (configuration not stated) | 0 | 0 | 0 | 0 | - | -
COCCCN1C(=O)C(O)=C(C(=O)c2ccc(C)o2)C1c1cccc(Br)c1 (configuration not stated) | 0 | 18.6 | 0 | 0 | 20.1 | 26.5
SMILES | Tb MetRS inh | PG9 Ab binder | Rin1-Abl PPI inh | NR1D1 modulator | PG9 binder conf | PGV04 counter | others
c1ccc(-n2cnc3ccccc32)nc1 | 0 | 0 | 0 | 0 | - | -
O=C(C1=C(O)C(=O)N(CCN2CCOCC2)C1c1ccc(F)cc1)c1cc2ccccc2o1 (configuration not stated) | 0 | 11 | 0 | 0 | 17 | 22
C#CCNC(=O)C1=C[C@H](c2ccc(C(F)(F)F)cc2)C[C@H](OCc2ccc(CO)cc2)O1 | 0 | 0 | 0 | 0 | - | -
CCCOc1ccc(C(CC(=O)O)NC(=O)c2sc3ccccc3c2Cl)cc1 (configuration not stated) | 0 | 11 | 0 | 0 | 15 | 21
COCCCNC(=O)C[C@H]1C[C@@]2(C(=O)OC)C(=C[C@H](COCc3ccccc3)O[C@@H]2C)N(Cc2ccco2)C1=O | - | - | - | 0 | - | -
CCn1c(=S)[nH]c2c(c1=O)C(C)(C)Cc1ccccc1-2 | 0 | 23.9 | 0 | 0 | 13.8 | 12.4 | PG9 binder DR=0;PGV04 DR counter=0;PG126 DR counter=0
O=c1cc(CN2CCCC2)c2ccccc2o1 | - | 0 | - | 0 | - | -
O=C(CCl)NC1(C(=O)O)CCCC1 | 0 | 0 | 0 | 0 | - | -
Cc1cccc(C(=O)OCc2cc3ccccc3[nH]c2=O)c1 | 0 | 12 | 0 | 0 | 13 | 18
Cc1ccn2c(NC3CCCCC3)c(-c3cccc(SC4CCCCC4)c3)nc2c1 | 0 | 0 | 0 | 0 | - | -
Cc1ccc(-n2c(=S)[nH]c3c(oc4ccccc43)c2=O)cc1 | 0 | 18 | 0 | 0 | 17 | 0 | PG9 binder DR=0;PGV04 DR counter=0;PG126 DR counter=0
CC(C)c1ccc(OC[C@@H](O)CN2CCC(C(O)(c3ccccc3)c3ccccc3)CC2)cc1 | - | - | - | 0 | - | -
Cc1csc(NC(=O)c2cccs2)n1 | 0 | 0 | 0 | 0 | - | -
Cn1c(=S)[nH]c2c(c1=O)C(C)(C)Cc1ccccc1-2 | 0 | 17.1 | 0 | 0 | 11.2 | 11.3
C[C@H](CO)N1C[C@H](C)[C@@H](CN(C)C(=O)Nc2ccc3c(c2)OCO3)Oc2ccc(NC(=O)CCN3CCOCC3)cc2C1=O | 0 | 0 | 0 | 0 | - | -
COc1cc(OC)c(C2Nc3cccc4cccc(c34)N2)c(OC)c1 | 0 | 11.9 | 0 | 0 | 0 | 12.0
S=c1nc[nH]c2c1cnn2-c1ccccc1 | 0 | 16.9 | 0 | 0 | 0 | 0 | PG9 binder DR=0;PGV04 DR counter=0;PG126 DR counter=0
CC(=O)c1cccc(NC(=O)CCc2nnc3ccc(NCc4ccc5c(c4)OCO5)nn23)c1 | 0 | 19 | 0 | 0 | 23 | 27
C/C(=N\NC(=O)c1ccc(O)cc1)c1ccc2c(c1)OCCO2 | 0 | 0 | 0 | 0 | - | -
Cc1cccc(-n2c(=S)[nH]c3c(oc4ccccc43)c2=O)c1 | 0 | 16 | 0 | 0 | 0 | 9.4
CS(=O)(=O)c1ccc(Cl)c(NC(=O)C2CCCCN2S(=O)(=O)c2ccccc2)c1 (configuration not stated) | 0 | 0 | 0 | 0 | - | -
CCOc1ccccc1NC(=O)CNC(=O)c1nn(-c2ccc(OC)c(OC)c2)c(=O)c2ccccc12 | 0 | 0 | 0 | 0 | - | -
O=C(O)c1cc(-c2ccc(Br)s2)nc2ccccc12 | 0 | 17 | 0 | 0 | 25 | 68
CCOC(=O)c1[nH]c2ccc(OC)cc2c1NC(=S)N1CCN(c2ccccc2)CC1 | 0 | 11.5 | 0 | 0 | 0 | 9.5
O=C(CNC(=O)c1ccc(OC(F)F)cc1)Nc1cccc(S(=O)(=O)N2CCCC2)c1 | 0 | 0 | 0 | 0 | - | -
Cc1[nH]c2ccccc2c1C(=O)CSc1ccccc1 | 0 | 0 | 0 | 0 | - | -
CN1CCN(NC(=O)c2cc(-c3ccc(Br)s3)nc3ccccc23)CC1 | 0 | 19 | 0 | 0 | 39 | 68
CCOC(=O)c1c(C)[nH]c(C(=O)COC(=O)COc2ccc(OC)cc2)c1C | 0 | 34.5 | 0 | 0 | 35.2 | 53.2
